Measured values published in ChEMBL document CHEMBL1128448, “Synthesis and antifungal activity of new azole derivatives containing an N-acylmorpholine ring” (1995).
Converted amounts (≈) assume the structure as drawn.

Columns and labels:
[1] = tested on: Rattus norvegicus; test: In vivo evaluation of antifungal activity in against vaginal candidosis in rat at dose 0.25 mg/kg on 15th day; assay type: functional
How it was run: (§1)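 Groups of 10 female Wistar rats given estradiol 25 mg/kg sc on day -5, infected intravaginally with C. albicans by sterile swab on day 0; infection confirmed on day 3 by swab culture (TSB, then Sabouraud agar). Oral dosing once daily on days 3, 4, 5; vehicle controls. Vaginal swabs cultured on days 10 and 15; read-out % cured (culture-negative).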

[2] = tested on: Mus sp.; test: In vivo evaluation of % survival rate after peroral administration on 3rd day at dose 1 mg/kg; assay type: functional; conditions: Mus sp., po
[3] = tested on: Candida tropicalis; test: In vitro evaluation of minimum inhibitory concentration against Candida tropicalis 2.11; assay type: functional; conditions: Candida tropicalis; read-out: MIC
How it was run: (§2)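 Stocks are 800 μg/mL in 50% ethanol. Each plate gets 10 μL of inoculum at 10^5 cfu/mL. Incubation at 25 °C, 48 h for yeasts and 120 h for dermatophytes and molds. Organisms are ATCC strains or clinical isolates.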

[4] = tested on: Aspergillus fumigatus; test: In vitro evaluation of minimum inhibitory concentration against Aspergillus fumigatus 33; assay type: functional; how it was run: as §2
[5] = tested on: Mus sp.; test: In vivo evaluation of % survival rate after peroral administration on 3rd day at dose 0.5 mg/kg; assay type: functional; conditions: route oral
[6] = tested on: Mus sp.; test: In vivo evaluation of % survival rate after peroral administration on 9th day at dose 1 mg/kg; assay type: functional; conditions: route oral, 1 mg/kg
[7] = tested on: Mus sp.; test: In vivo evaluation of % survival rate after peroral administration on 7th day at dose 1 mg/kg; assay type: functional; conditions: route oral, 1 mg/kg
[8] = tested on: Aspergillus niger; test: In vitro evaluation of minimum inhibitory concentration against Aspergillus niger 18; assay type: functional; conditions: Aspergillus niger; read-out: MIC; how it was run: as §2
[9] = tested on: Rattus norvegicus; test: In vivo evaluation of antifungal activity in against vaginal candidosis in rat at dose 0.25 mg/kg on 10th day; assay type: functional; how it was run: as §1
[10] = tested on: Mus sp.; test: In vivo evaluation of % survival rate after peroral administration on 9th day at dose 0.5 mg/kg; assay type: functional; conditions: route oral, 0.5 mg/kg
[11] = tested on: Aspergillus flavus; test: In vitro evaluation of minimum inhibitory concentration against Aspergillus flavus 19; assay type: functional; conditions: Aspergillus flavus; read-out: MIC; how it was run: as §2
[12] = tested on: Trichophyton rubrum; test: In vitro evaluation of minimum inhibitory concentration against Trichophyton rubrum 90; assay type: functional; how it was run: as §2
[13] = tested on: Candida parapsilosis; test: In vitro evaluation of minimum inhibitory concentration against Candida parapsilosis 61; assay type: functional; how it was run: as §2
[14] = tested on: Pichia kudriavzevii; test: In vitro evaluation of minimum inhibitory concentration against Candida krusei 70; assay type: functional; conditions: Pichia kudriavzevii; read-out: MIC; how it was run: as §2
[15] = tested on: Nannizzia gypsea; test: In vitro evaluation of minimum inhibitory concentration against Microsporum gypseum 22; assay type: functional; how it was run: as §2
[16] = tested on: Rattus norvegicus; test: In vivo evaluation of antifungal activity against vaginal candidosis in rat at dose 0.1 mg/kg on 10th day; assay type: functional
How it was run: (§3)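 Groups of 10 female Wistar rats given estradiol 25 mg/kg sc on day -5, then vaginally inoculated with C. albicans on day 0. Infection is confirmed by culture of day-3 swabs. Compound is dosed orally once daily on days 3–5; controls get vehicle. Cure is scored by culture of vaginal swabs taken on days 10 and 15.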

[17] = tested on: Trichophyton benhamiae; test: In vitro evaluation of minimum inhibitory concentration against Trichophyton mentagrophytes 23; assay type: functional, Arthroderma benhamiae; how it was run: as §2
[18] = tested on: Mus sp.; test: In vivo evaluation of % survival rate after peroral administration on 5th day at dose 0.5 mg/kg; assay type: functional; conditions: route oral
[19] = tested on: Mus sp.; test: In vivo evaluation of % survival rate after peroral administration on 5th day at dose 1 mg/kg; assay type: functional; conditions: route oral, 1 mg/kg
[20] = tested on: Nakaseomyces glabratus; test: In vitro evaluation of minimum inhibitory concentration against Torulopsis glabrata 78; assay type: functional; how it was run: as §2
[21] = tested on: Kluyveromyces marxianus; test: In vivo Evaluation of minimum inhibitory concentration against Candida pseudotropicalis 13; assay type: functional; how it was run: as §2
[22] = tested on: Microsporum canis; test: In vitro evaluation of minimum inhibitory concentration against Microsporum canis 47; assay type: functional; how it was run: as §2
[23] = tested on: Rattus norvegicus; test: In vivo evaluation of antifungal activity against vaginal candidosis in rat at dose 0.1 mg/kg on 15th day; assay type: functional; how it was run: as §3
[24] = tested on: Mus musculus; test: In vivo evaluation of % survival rate after peroral administration on 7th day at dose 0.5 mg/kg; assay type: functional; conditions: route oral, 0.5 mg/kg
[25] = tested on: Rhodotorula mucilaginosa; test: In vitro evaluation of minimum inhibitory concentration against Rhodotorula rubra 16; assay type: functional; how it was run: as §2

SMILES: C[C@H]1N(C(=O)c2ccc(C(F)(F)F)cc2)CCO[C@@]1(Cn1cncn1)c1ccc(F)cc1F (stereo in doubt)
- Cure rate [1]: 60%
- survival at 1 mg/kg [2]: 100%
- MIC [3]: > 80 µg/mL
- MIC [4]: 10 µg/mL (≈ 21.4 µM)
- survival at 0.5 mg/kg [5]: 100%
- Survival [6]: 100%
- Survival [7]: 100%
- MIC [8]: 40 µg/mL (≈ 85.8 µM)
- Cure rate [9]: 40%
- Survival [10]: 100%
- MIC [11]: > 80 µg/mL
- MIC [12]: 10 µg/mL (≈ 21.4 µM)
- MIC [13]: 2.5 µg/mL (≈ 5.36 µM)
- MIC [14]: 80 µg/mL (≈ 172 µM)
- MIC [15]: 20 µg/mL (≈ 42.9 µM)
- Cure rate [16]: 10%
- MIC [17]: 10 µg/mL (≈ 21.4 µM)
- survival at 0.5 mg/kg [18]: 100%
- Survival [19]: 100%
- MIC [20]: 40 µg/mL (≈ 85.8 µM)
- MIC [21]: 40 µg/mL (≈ 85.8 µM)
- MIC [22]: 10 µg/mL (≈ 21.4 µM)
- Cure rate [23]: 20%
- Survival [24]: 100%
- MIC [25]: >80 µg/mL
